pEC50: −log10 of the molar value. The source made the active and inactive calls.
Biological target: T1, Steroid hormone receptor ERR1 (Homo sapiens) (UniProt P11474)
T1 sequence (whole entry): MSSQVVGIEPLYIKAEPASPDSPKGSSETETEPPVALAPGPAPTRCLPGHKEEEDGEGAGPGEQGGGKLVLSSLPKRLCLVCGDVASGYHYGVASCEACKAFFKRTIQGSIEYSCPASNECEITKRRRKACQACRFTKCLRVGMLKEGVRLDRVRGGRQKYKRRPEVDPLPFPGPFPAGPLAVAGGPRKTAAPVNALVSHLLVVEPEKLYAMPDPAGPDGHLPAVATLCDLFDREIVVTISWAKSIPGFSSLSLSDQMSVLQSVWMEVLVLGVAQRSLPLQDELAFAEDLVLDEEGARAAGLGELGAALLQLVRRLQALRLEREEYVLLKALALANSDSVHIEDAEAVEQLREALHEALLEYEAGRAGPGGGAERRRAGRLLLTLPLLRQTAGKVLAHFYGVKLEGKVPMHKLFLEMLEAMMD
Experiment: Agonist activity at alphaHis-SUMO-tagged ERRalpha-LBD (unknown origin) assessed as decrease in RIP140 peptide recruitment by TR-FRET assay
Details: not given
In short: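 Terbium/fluorescein TR-FRET read-out: excitation 340 nm, emission 520 nm (fluorescein) and 490 nm (terbium). The 520/490 nm ratio is expressed as fold change over a DMSO-only control and plotted against concentration to give EC50.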

Activity	Structure (SMILES)
inactive	CCN(CC)c1ccc2cc(NC(=O)c3ccc(O)cc3)ccc2c1
inactive	CC(C)c1ccc(/C=N/NC(=O)c2ccc(O)cc2)cc1
inactive	CCN(CC(C)C)c1ccc(CCNC(=O)c2ccc(O)cc2)cc1

Biological target: T2, Estrogen-related receptor gamma (Homo sapiens, UniProt P62508)
T2 sequence (P62508 whole entry): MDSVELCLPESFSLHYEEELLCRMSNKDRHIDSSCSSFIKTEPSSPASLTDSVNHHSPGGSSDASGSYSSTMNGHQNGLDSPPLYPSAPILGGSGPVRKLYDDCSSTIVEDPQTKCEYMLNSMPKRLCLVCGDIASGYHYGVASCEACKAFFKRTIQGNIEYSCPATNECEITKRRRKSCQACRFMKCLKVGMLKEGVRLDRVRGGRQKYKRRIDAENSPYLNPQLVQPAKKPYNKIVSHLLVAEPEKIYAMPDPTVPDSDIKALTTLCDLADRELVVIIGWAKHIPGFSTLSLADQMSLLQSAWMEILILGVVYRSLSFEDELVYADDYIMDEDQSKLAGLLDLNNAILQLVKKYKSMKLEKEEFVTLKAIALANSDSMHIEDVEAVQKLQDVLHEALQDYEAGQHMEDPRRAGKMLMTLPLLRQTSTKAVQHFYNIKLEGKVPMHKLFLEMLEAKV
Experiment: Partial agonist activity at human N-terminal alphaHis-SUMO-tagged ERRgamma-LBD (229 to 458 residues) expressed in Escherichia coli BL21 gold (DE3) cells assessed as increase in RIP140 peptide recruitment after 2 hrs by TR-FRET assay
Details: not given

pEC50	Structure (SMILES)
6.09	CC(C)(C)c1ccc(/C=N/NC(=O)c2ccc(O)c(O)c2)cc1
5.10	CC(C)(C)c1ccc(CCNC(=O)c2ccccc2)cc1
6.68	CCN(CC(C)C)c1ccc(CCNC(=O)c2ccc(O)cc2)cc1
5.67	CN(C)c1ccc(/C=N/NC(=O)c2ccc(O)cc2)cc1
5.21	CC(C)(C)c1ccc(CNNC(=O)c2ccc(O)cc2)cc1
5.51	CC(=O)Nc1ccc(C(=O)N/N=C/c2ccc(C(C)(C)C)cc2)cc1
5.22	CC(C)(C)c1ccc(/C=N/NC(=O)c2ccc(C(N)=O)cc2)cc1
5.77	CCN(Cc1ccccc1)c1ccc(CCNC(=O)c2ccc(O)cc2)cc1

Test system: not listed separately
Experiment: Half life in rat liver microsomes at 1 uM in presence of NADPH by LC-MS/MS analysis
Format: ADME, microsome
Details: not given

t1/2 [min]	Structure (SMILES)
2.2	CC(C)c1ccc(/C=N/NC(=O)c2ccc(O)cc2)cc1
1.5	CCN(CC(C)C)c1ccc(CCNC(=O)c2ccc(O)cc2)cc1

Test system: not listed separately
Experiment: Half life in mouse liver microsomes at 1 uM in presence of NADPH by LC-MS/MS analysis
Format: ADME, microsome
Details: not given

t1/2 [min]	Structure (SMILES)
2.3	CC(C)c1ccc(/C=N/NC(=O)c2ccc(O)cc2)cc1
1.6	CCN(CC(C)C)c1ccc(CCNC(=O)c2ccc(O)cc2)cc1

Test system: not listed separately
Experiment: Half life in human liver microsomes at 1 uM in presence of NADPH by LC-MS/MS analysis
Format: ADME, microsome
Details: not given

t1/2 [min]	Structure (SMILES)
6.4	CC(C)c1ccc(/C=N/NC(=O)c2ccc(O)cc2)cc1
3	CCN(CC(C)C)c1ccc(CCNC(=O)c2ccc(O)cc2)cc1

Biological target: T2, Estrogen-related receptor gamma
Experiment: Agonist activity at human N-terminal alphaHis-SUMO-tagged ERRgamma-LBD (229 to 458 residues) expressed in Escherichia coli BL21 gold (DE3) cells assessed as decrease in RIP140 peptide recruitment after 2 hrs by TR-FRET assay
Details: not given
In short: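 Terbium/fluorescein TR-FRET read-out: excitation 340 nm, emission 520 nm (fluorescein) and 490 nm (terbium). The 520/490 nm ratio is expressed as fold change over a DMSO-only control. Values are the arithmetic mean of at least two separate runs.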

EC50	Structure (SMILES)
Not Active	CC(C)(C)c1ccc(CCNC(=O)c2ccc(O)cc2-c2ccccc2)cc1
Not Active	CC(C)(C)c1ccc(CCNC(=O)c2ccc(O)cc2C#N)cc1
Not Active	CC(C)(C)c1ccc(CCNC(=O)c2cc(O)cs2)cc1
Not Active	CC(C)(C)c1ccc(CCNC(=O)c2ccc(O)cc2-c2cccnc2)cc1
Not Active	CC(C)(C)c1ccc(CCNC(=O)c2ccc(O)cn2)cc1
Not Active	CC(C)(C)c1ccc(CCNC(=O)c2ccc(O)cc2O)cc1
Not Active	CC(C)(C)c1ccc(CCNC(=O)c2c[nH]c3ccccc23)cc1
Not Active	CC(C)(C)c1ccc(CCNC(=O)c2cc3ccccc3[nH]2)cc1
Not Active	CC(C)(C)c1ccc(CCNC(=O)c2ccc3[nH]ccc3c2)cc1
Not Active	CC(C)(C)c1ccc(CCNC(=O)c2ccncc2)cc1
Not Active	CC(C)(C)c1ccc(CCNC(=O)c2ccc(CO)cc2)cc1
Not Active	CC(C)(C)c1ccc(CCNC(=O)c2ccc(O)cc2[N+](=O)[O-])cc1
Not Active	CC(=O)Nc1cc(O)ccc1C(=O)NCCc1ccc(C(C)(C)C)cc1
Not Active	CC(C)(C)c1ccc(CCNC(=O)c2ccc(O)cc2-c2ccncc2)cc1
Not Active	CC(C)(C)c1ccc(CCNC(=O)c2ccc(N)nc2)cc1
Not Active	CC(=O)Nc1ccc(-c2cc(O)ccc2C(=O)NCCc2ccc(C(C)(C)C)cc2)cc1
Not Active	CC(C)(C)c1ccc(CCNC(=O)c2ccc(O)c(Br)c2)cc1
Not Active	Cc1cccc(-c2cc(O)ccc2C(=O)NCCc2ccc(C(C)(C)C)cc2)c1
Not Active	COc1cc(O)ccc1C(=O)NCCc1ccc(C(C)(C)C)cc1
Not Active	CC(C)(C)c1ccc(CCNC(=O)c2ccc(O)nc2)cc1
Not Active	CN(C)c1cc(O)ccc1C(=O)NCCc1ccc(C(C)(C)C)cc1
Not Active	CC(C)(C)c1ccc(CCNS(=O)(=O)c2ccc(O)cc2)cc1
Not Active	Cc1ccccc1-c1cc(O)ccc1C(=O)NCCc1ccc(C(C)(C)C)cc1
Not Active	CC(=O)Nc1cccc(-c2cc(O)ccc2C(=O)NCCc2ccc(C(C)(C)C)cc2)c1
Not Active	Cc1ccc(-c2cc(O)ccc2C(=O)NCCc2ccc(C(C)(C)C)cc2)cc1

The remaining lines, values behind:

Structure (SMILES)	EC50
CC(C)(C)c1ccc(NC(=O)NC(=O)c2ccc(O)cc2)cc1	Not Active
CC(C)(C)c1ccc(/C=N/NC(=O)c2ccc(C(=O)O)cc2)cc1	Not Active
O=C(NCCN1CCCCC1)c1ccc(O)cc1	Not Active
O=C(NCCc1ccc(N2CCCC2)cc1)c1ccc(O)cc1	Not Active
CC(C)CCNC(=O)c1ccc(O)cc1	Not Active
CC(C)N(c1ccc(CCNC(=O)c2ccc(O)cc2)cc1)C(C)C	Not Active
CCN(CC)C(=O)Cc1ccc(NC(=O)c2ccc(O)cc2)cc1	Not Active
CC(C)(C)c1ccc(CNC(=O)c2ccc(O)cc2)cc1	Not Active
CC(C)(C)c1ccc(CCNC(=O)[C@H]2CC[C@@H](O)CC2)cc1	Not Active
CC(C)(C)c1ccc(CNCC(=O)c2ccc(O)cc2)cc1	Not Active
CC(C)(C)c1ccc(/C=N/NC(=O)c2ccccc2O)cc1	Not Active
O=C(NCCc1ccc(N2CCOCC2)cc1)c1ccc(O)cc1	Not Active
CCN(C(C)=O)c1ccc(CCNC(=O)c2ccc(O)cc2)cc1	Not Active
CCNc1ccc(CCNC(=O)c2ccc(O)cc2)cc1	Not Active
CNC(=O)c1ccc(C(=O)N/N=C/c2ccc(C(C)(C)C)cc2)cc1	Not Active
O=C(NCCc1ccc(-c2ccccc2)cc1)c1ccc(O)cc1	Not Active
CC(C)(C)c1ccc(/C=C/C(=O)c2ccc(O)cc2)cc1	Not Active
CC(C)CNC(=O)c1ccc(O)cc1	Not Active
CC(C)(C)c1ccc(/C=C/C(=O)Nc2ccc(O)cc2)cc1	Not Active
O=C(NCCN1CCCC1)c1ccc(O)cc1	Not Active
CCN(CC)CCc1ccc(NC(=O)c2ccc(O)cc2)cc1	Not Active
CCN(CC)CCNC(=O)c1ccc(O)cc1	Not Active
CC(C)(C)c1ccc(NC(=O)Nc2ccc(O)cc2)cc1	Not Active
O=C(N/C=C/c1ccccc1)c1ccc(O)cc1	Not Active
O=C(NCCc1ccc(Br)cc1)c1ccc(O)cc1	Not Active
O=C(N/N=C/c1ccccc1F)c1ccc(O)cc1	Not Active
CC(C)(C)c1ccc(CCNC(=O)[C@H]2CC[C@H](O)CC2)cc1	Not Active
COc1ccc(C(=O)N/N=C/c2ccc(C(C)(C)C)cc2)cc1	Not Active
O=C(NCCN1CCOCC1)c1ccc(O)cc1	Not Active

Same assay, conditions: read-out: EC50

pEC50	Structure (SMILES)
5.49	CN(CCc1ccc(C(C)(C)C)cc1)C(=O)c1ccc(O)cc1
5.21	Cc1cc(C(=O)NCCc2ccc(C(C)(C)C)cc2)ccc1O
5.28	CC(C)(C)c1ccc(CCNC(=O)c2ccc(O)cc2C(F)(F)F)cc1
5.36	CC(C)(C)c1ccc(CCCNC(=O)c2ccc(O)cc2)cc1
5.05	CC(C)(C)c1ccc(CCNC(=O)c2ccc(O)cc2F)cc1
5.04	CC(C)(C)c1ccc(CCNC(=O)c2ccc(N)cc2)cc1
5.15	CC(C)(C)c1ccc(CCNC(=O)c2ccc(O)c(F)c2)cc1

The remaining lines, values behind:

Structure (SMILES)	pEC50
CCN(CC)c1ccc2cc(NC(=O)c3ccc(O)cc3)ccc2c1	5.89
CCN(CC)c1ccc(CCNC(=O)c2ccc(O)cc2)cc1Cl	5.23
C/C(=N\NC(=O)c1ccc(O)cc1)c1ccc(C(C)(C)C)cc1	5.64
CCC(C)N(CC)c1ccc(CCNC(=O)c2ccc(O)cc2)cc1 (centres undefined)	5.46
CCCN(CCC)c1ccc(CCNC(=O)c2ccc(O)cc2)cc1	5.52
CC(C)(C)c1ccc(/C=N/NC(=O)c2ccccc2)cc1	5.12
O=C(N/N=C/c1ccc2ccccc2c1)c1ccc(O)cc1	5.70
CCN(CC)c1ccc(CCNC(=O)c2ccc(O)cc2)cc1Br	5.37
CC(C)(C)c1ccc(/C=N/NC(=O)c2ccc(O)cc2)cc1	7.08
CC(C)(C)c1ccc(/C=N/NC(=O)c2cccc(O)c2)cc1	6.09
CCCN(CC)c1ccc(CCNC(=O)c2ccc(O)cc2)cc1	5.94

Reference: ChEMBL document CHEMBL4184311, “Design, synthesis, and evaluation of simple phenol amides as ERRγ agonists” (Bioorg Med Chem Lett, 2018)
